Among the data in the array DNA melting data of Ke et al. (doi:10.1101/2024.01.08.574731) are folding enthalpy and Tm values, retold here.

Data set [1] is described as follows: folding enthalpy; higher = less favourable; fluorescence melt of hairpins on a sequencing array, two-state fit. The settings on record: sodium 0.088 M. A digest of the protocol:
(§1)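 Two-state fits, bootstrapped, provided melting temperature and folding enthalpy from Cy3 fluorescence normalised to pre-quench Cy3 and to control constructs. Library hairpins with annealed Cy3 and quencher oligos were imaged on a sequenced MiSeq flow cell in 50 mM Na-HEPES pH 8.0, 25 mM NaCl, at 2.5 °C intervals up to 60 °C. Four replicates were combined with inverse-variance weighting. A 9.35 °C upward shift was applied to fitted temperatures to match UV melts.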

Data set [2] can be described thus: melting temperature; fluorescence melt of hairpins on a sequencing array, two-state fit, raised by 9.35 °C to match UV melts. The settings on record: sodium 0.088 M. A digest of the protocol: as §1

For the sequence GATCGTCGGGACGATC ((((((....)))))), the folding enthalpy in data set [1] was -41.3 kcal/mol. Also, in data set [2], the Tm is 61.7 °C.
GACCAAGGAAACTTGATC ((.((((....)))).)): the folding enthalpy in data set [1] was -16.8 kcal/mol. Moreover, the Tm in data set [2] came to 28.8 °C.
As to GCTATCGGAAACGATGGC ((.((((....)))).)), the folding enthalpy in data set [1] was -47.6 kcal/mol. Also, the Tm in data set [2] came to 52.9 °C.
Take GATCGACACTCGATC ((((((...)))))): the folding enthalpy in data set [1] is -30.9 kcal/mol. Further, the Tm in data set [2] came out at 49.9 °C.
Consider GATCTTCAGGAAGATC ((((((....)))))), for which the folding enthalpy in data set [1] is -29 kcal/mol. Also, the Tm in data set [2] was 46.8 °C.
In the case of GTGTACCCGAAAGGGCAC (((..(((....)))))), the folding enthalpy in data set [1] is -20.6 kcal/mol. Also, the Tm in data set [2] came to 48.3 °C.
In the same order, the values of GATCCGTTAACGGATC ((((((....)))))) are -43.2 kcal/mol and 64 °C.
On to GATCCATACGTGGATC ((((((....)))))), for which the folding enthalpy in data set [1] is -51 kcal/mol. Besides, the Tm in data set [2] came to 54.5 °C.
As to GTGACCGAAAGGTGTCAC ((((((....)))..))), the folding enthalpy in data set [1] is -25.4 kcal/mol. Further, the Tm in data set [2] was found to be 45.8 °C.
Regarding CGAACGCGGAAACGCTCG (((..(((....)))))), the folding enthalpy in data set [1] is -17.2 kcal/mol. For the same sequence, the Tm in data set [2] was 40.5 °C.
In the same order, the values of GATCTACAGGTAGATC ((((((....)))))) are -37.6 kcal/mol and 48.8 °C.
With GTCGCTGGAAACAGCGGC (.(((((....))))).), in data set [1], the folding enthalpy was -23.4 kcal/mol. The Tm in data set [2] is 65.6 °C.
In the same order, the values of GCGGAAGAAATTCCGC ((((((....)))))) are -34.9 kcal/mol and 61.8 °C.
In the same order, the values of GAGGCCGGAAACAGCCTC (((((.(....).))))) are -27.5 kcal/mol and 50.2 °C.
In the same order, the values of GATCTCACCAGAGATC ((((((....)))))) are -31.9 kcal/mol and 54.5 °C.
For GACCTGGCGAAAGCCGTC (((..(((....)))))), the folding enthalpy in data set [1] is -5.62 kcal/mol. The Tm in data set [2] was determined as 34.9 °C.
In the same order, the values of GATCGGGTGTCCGATC ((((((....)))))) are -37.7 kcal/mol and 58.3 °C.
In the case of GATCTCTTCAGAGATC ((((((....)))))), in data set [1], the folding enthalpy was -40.9 kcal/mol. The Tm in data set [2] is 60.1 °C.
In the same order, the values of GTCACCGGAAACGATGAC ((((.((....)).)))) are -33.5 kcal/mol and 45.9 °C.
Turning to GAGGAAGGAAACTTCCTC (((((((....))))))), the folding enthalpy in data set [1] was -35.5 kcal/mol. Moreover, in data set [2], the Tm turned out to be 59 °C.
In the same order, the values of GATCAGCTCTCTGATC ((((((....)))))) are -36.9 kcal/mol and 49.3 °C.
In the same order, the values of GGTTCTCGAAAGAGACC (((.(((....)))))) are -20.9 kcal/mol and 49.7 °C.
In the same order, the values of GCCTCGCGAAAGCCTGGC (((..((....))..))) are -22.9 kcal/mol and 46.5 °C.
On to GATCGTAATTACGATC ((((((....)))))), for which the folding enthalpy in data set [1] was -36 kcal/mol. In data set [2], the Tm was determined as 56.3 °C.
On to GATCTGCCGTCAGATC ((((((....)))))), for which, in data set [1], the folding enthalpy is -37.8 kcal/mol. For the same sequence, in data set [2], the Tm was 50.2 °C.
In the same order, the values of GTAAGCGAAAGCTGATAC ((((((....)))..))) are -12.2 kcal/mol and 29.8 °C.
GCGATGCGAAAGCACGGC ((..(((....)))..)): the folding enthalpy in data set [1] was -16.5 kcal/mol. The Tm in data set [2] was found to be 51.2 °C.
Take GATCAGAGTTCTGATC ((((((....)))))): the folding enthalpy in data set [1] is -36.6 kcal/mol. Also, in data set [2], the Tm was 50.5 °C.
In the same order, the values of GATCAAACATTTGATC ((((((....)))))) are -30.2 kcal/mol and 42.4 °C.
As to GCAGAAGGAAACTTCTAC (.(((((....))))).), in data set [1], the folding enthalpy is -11.7 kcal/mol. Besides, the Tm in data set [2] turned out to be 27.8 °C.
In the same order, the values of GACGGCGAAAGCCATGTC ((((((....)))..))) are -13.3 kcal/mol and 45.2 °C.
In the case of ACTCTGAAAAGAGT (((((....))))), the folding enthalpy in data set [1] was -17.4 kcal/mol. In data set [2], the Tm stood at 43.4 °C.
As to GATCATCACAATGATC ((((((....)))))), the folding enthalpy in data set [1] was -44.1 kcal/mol. The Tm in data set [2] was determined as 47.7 °C.
On to GCTCTAACGAAAGTTAGC (((..(((....)))))), for which, in data set [1], the folding enthalpy is -13.7 kcal/mol. In data set [2], the Tm is 33.8 °C.
As to GAGGCCGAAAGGCTTCTC ((((((....)))..))), the folding enthalpy in data set [1] was -19.1 kcal/mol. Besides, the Tm in data set [2] was found to be 54.9 °C.
For the sequence GGTGACGAAAGTCGCACC ((((((....)))..))), the folding enthalpy in data set [1] is -13.9 kcal/mol. Moreover, the Tm in data set [2] is 45.6 °C.
GGCCGAGGAAACTCAGCC (((.(((....))).))): the folding enthalpy in data set [1] was -32 kcal/mol. Moreover, in data set [2], the Tm stood at 46.4 °C.
GCATAGCGAAAGCCGTGC (((..((....))..))): in data set [1], the folding enthalpy is -17.5 kcal/mol. Besides, in data set [2], the Tm came out at 39.6 °C.
As to GTAACGCCGAAAGGCTAC (((..(((....)))))), in data set [1], the folding enthalpy was -6.97 kcal/mol. Further, the Tm in data set [2] turned out to be 27.1 °C.
In the same order, the values of GATAGAGCGAAAGCTATC (((..(((....)))))) are -13 kcal/mol and 32.3 °C.
In the same order, the values of GGTTGAGGAAACTCAATC (.(((((....))))).) are -28.3 kcal/mol and 43.4 °C.
In the same order, the values of GGCGACGAAAGTCGGGCC ((((((....)))..))) are -11 kcal/mol and 53.3 °C.
In the case of GCTCAGGGAAACCCGAGC ((((.((....)).)))), the folding enthalpy in data set [1] was -35.8 kcal/mol. Also, the Tm in data set [2] came to 51.3 °C.
With GCACGAGGAAACTCATGC (((.(((....))).))), in data set [1], the folding enthalpy was -28.8 kcal/mol. Besides, the Tm in data set [2] was 41.2 °C.
As to GGGAACGGAAACATTCCC (((((.(....).))))), the folding enthalpy in data set [1] is -32.6 kcal/mol. Besides, the Tm in data set [2] was determined as 39.4 °C.
GTGGATGCGAAAGCACAC (((..(((....)))))): the folding enthalpy in data set [1] is -17.9 kcal/mol. The Tm in data set [2] is 45.4 °C.
Turning to CGTCCGGAAACGGTTACG ((((((....)))..))), in data set [1], the folding enthalpy was -13.9 kcal/mol. Moreover, in data set [2], the Tm was found to be 39.3 °C.
In the same order, the values of GAGCATGCGAAAGCACTC (((..(((....)))))) are -8.93 kcal/mol and 27 °C.
On to GACTCCGAAAGGATGGTC ((((((....)))..))), for which the folding enthalpy in data set [1] was -21.7 kcal/mol. The Tm in data set [2] was determined as 39.4 °C.
ACTATGAAAATAGT (((((....))))): the folding enthalpy in data set [1] is -11.8 kcal/mol. Also, in data set [2], the Tm was 32.2 °C.
Turning to GATAGTGGAAACACTGTC ((.((((....)))).)), the folding enthalpy in data set [1] is -29.7 kcal/mol. In addition, the Tm in data set [2] amounted to 43.4 °C.
In the same order, the values of GCGGTCATCCGC ((((....)))) are -26.7 kcal/mol and 59.3 °C.
With GATCCGCAATCGGATC ((((((....)))))), in data set [1], the folding enthalpy was -35.1 kcal/mol. The Tm in data set [2] worked out at 56 °C.
As for GCGACGCGAAAGCTGCGC (((..((....))..))), the folding enthalpy in data set [1] was -23.7 kcal/mol. In addition, the Tm in data set [2] stood at 61.9 °C.
GGATGCCGAAAGGCTCC (((.(((....)))))): the folding enthalpy in data set [1] was -17.8 kcal/mol. For the same sequence, the Tm in data set [2] was determined as 55 °C.
In the same order, the values of CGTGTGAAAACACG (((((....))))) are -29.3 kcal/mol and 58.6 °C.
In the same order, the values of GGGTGCGAAAGCAACCC ((((((....))).))) are -18.9 kcal/mol and 68.5 °C.
In the same order, the values of GTACTCGGAAACGAGTAC (((((((....))))))) are -37.7 kcal/mol and 63 °C.
GCCGCCGAAAGGCTCGGC ((((((....)))..))): the folding enthalpy in data set [1] is -17.6 kcal/mol. For the same sequence, the Tm in data set [2] worked out at 56.7 °C.
In the same order, the values of GATCGGTACACCGATC ((((((....)))))) are -40.4 kcal/mol and 62.2 °C.
In the same order, the values of GGGGTAGGAAACCACCCC (((((.(....).))))) are -30.2 kcal/mol and 50.7 °C.
In the same order, the values of GGGAGTCGAAAGACGCCC (((.(((....))).))) are -30 kcal/mol and 64.3 °C.
On to GATCAATCCTTGATC ((((((...)))))), for which the folding enthalpy in data set [1] is -28.7 kcal/mol. Further, the Tm in data set [2] was found to be 44 °C.
In the same order, the values of GACGACCGAAAGGTTGTC (((.(((....))).))) are -42.3 kcal/mol and 63.4 °C.
In the same order, the values of GCAAGTGGAAACATTTGC ((((.((....)).)))) are -29.8 kcal/mol and 45.9 °C.
Regarding GGTGACGGAAACATCACC (((((.(....).))))), the folding enthalpy in data set [1] is -33.1 kcal/mol. Besides, the Tm in data set [2] was 43.7 °C.
Regarding GCTTAGTCGAAAGACAGC (((..(((....)))))), the folding enthalpy in data set [1] is -17.2 kcal/mol. For the same sequence, the Tm in data set [2] amounted to 40.3 °C.
Consider GTGCTCGAAAGAGCCCAC ((((((....)))..))), for which the folding enthalpy in data set [1] is -8.93 kcal/mol. Further, in data set [2], the Tm was 35.8 °C.
In the same order, the values of GATCCGTTCGCGGATC ((((((....)))))) are -50.4 kcal/mol and 61.3 °C.
In the same order, the values of GGCTTAGCGAAAGCTGCC (((..(((....)))))) are -23 kcal/mol and 52.5 °C.
In the same order, the values of GCGGGGCGAAAGCTTCGC (((..((....))..))) are -35.3 kcal/mol and 63 °C.
On to GCGTGTGGAAACATGCGC (((..((....))..))), for which the folding enthalpy in data set [1] was -35.2 kcal/mol. In data set [2], the Tm was 60.9 °C.
In the same order, the values of GAACAGAAATGTTC (((((....))))) are -18.1 kcal/mol and 41.4 °C.
In the same order, the values of GCCTCCGAAAGGATGGGC ((((((....)))..))) are -41.9 kcal/mol and 50 °C.
